Data from ChEMBL document CHEMBL4024708, “Recent synthetic and medicinal perspectives of dihydropyrimidinones: A review” (Eur J Med Chem, 2017).
Values after ≈ are worked out from the molar mass of the structure shown.

Key:
Klebsiella pneumoniae = experiment: Antibacterial activity against Klebsiella pneumoniae MTCC 7028 by spectrophotometric method; assay type: functional
Procedure, shortened: (§1)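 Serial broth dilution, 200 to 15.625 μg/mL, in nutrient broth, sonicated 10 min. Inoculum gave a starting density of 10^3–10^4 CFU/mL. Flasks were shaken at 200 rpm and 37 °C, and growth followed by the rise in absorbance at 600 nm. MIC is the lowest concentration inhibiting the organism. Controls: compound without inoculum, and inoculum without compound.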

Pseudomonas aeruginosa = experiment: Antibacterial activity against Pseudomonas aeruginosa MTCC 2581 by spectrophotometric method; assay type: functional; procedure, shortened: as §1
Mus musculus [1] = experiment: Anticonvulsant activity in ip dosed maximal electroshock induced seizure mouse model assessed as suppression of hind limb tonic extension measured at 0.5 hrs post dose; assay type: functional; conditions: read-out: MED
Procedure, shortened: (§2)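 Albino mice given the compound ip, suspended in 0.5% methyl cellulose–water, at 30, 100 and 300 mg/kg. Maximal electroshock by corneal electrodes: 50 mA, 60 Hz, 0.2 s. Abolition of hind limb tonic extension scored as protection. Value is the minimum dose active in half or more of the mice.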

Mus musculus [2] = experiment: Anticonvulsant activity in ip dosed maximal electroshock induced seizure mouse model assessed as suppression of hind limb tonic extension measured at 4 hrs post dose; assay type: functional; conditions: read-out: MED; procedure, shortened: as §2
Escherichia coli = experiment: Antibacterial activity against Escherichia coli MTCC 443 by spectrophotometric method; assay type: functional; procedure, shortened: as §1
Staphylococcus aureus = experiment: Antibacterial activity against Staphylococcus aureus MTCC 3160 by spectrophotometric method; assay type: functional; procedure, shortened: as §1
Rattus norvegicus = experiment: Anti-inflammatory activity in rat assessed as inhibition of carrageenan-induced hind paw edema at 10 mg/kg, po pretreated for 1 hr followed by carrageenan challenge measured after 3 hrs by plethysmometer relative to control; assay type: functional
Procedure, shortened: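 Albino rats; carrageenan-induced paw edema test after Winter et al., with diclofenac sodium as reference standard. Percentage reduction in inflammation recorded 3 h after carrageenan, relative to carrageenan-only animals.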

[3] = biological target: T1, Alpha-1A adrenergic receptor (Homo sapiens, UniProt P35348); experiment: Displacement of [125I]L-762,459 from recombinant human alpha1a adrenergic receptor expressed in mammalian cells measured after 1 hr; assay type: cell-based
T1 sequence (P35348 whole entry): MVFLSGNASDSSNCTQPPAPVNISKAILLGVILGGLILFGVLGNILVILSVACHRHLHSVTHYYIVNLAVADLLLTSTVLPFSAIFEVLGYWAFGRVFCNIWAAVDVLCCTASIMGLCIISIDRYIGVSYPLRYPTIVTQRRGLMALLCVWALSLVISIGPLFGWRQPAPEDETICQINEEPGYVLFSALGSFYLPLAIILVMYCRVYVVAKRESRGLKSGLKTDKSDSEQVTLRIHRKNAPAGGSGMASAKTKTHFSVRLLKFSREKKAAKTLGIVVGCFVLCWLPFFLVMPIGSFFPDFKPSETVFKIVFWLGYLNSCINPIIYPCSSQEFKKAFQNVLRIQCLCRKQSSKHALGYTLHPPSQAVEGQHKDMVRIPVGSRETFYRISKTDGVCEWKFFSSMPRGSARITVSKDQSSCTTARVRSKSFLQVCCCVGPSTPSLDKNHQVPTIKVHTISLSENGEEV

[4] = Antioxidant activity assessed as cupric ion reducing activity by measuring increase in absorbance at 12.5 ppm by CUPRAC assay; assay type: functional
Procedure, shortened: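 CUPRAC: reduction of Cu(II) to Cu(I) followed by the increase in absorbance at 450 nm. Sample and distilled water were made up to 4 mL total, near pH 7. Compounds were tested at 12.5–100 ppm, with gallic acid and quercetin as standards.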

[5] = Antioxidant activity assessed as DPPH free radical scavenging activity at 100 ppm after 30 mins in dark by spectrophotometric method relative to control; assay type: functional
Procedure, shortened: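 DPPH (1,1-diphenyl-2-picrylhydrazyl) radical scavenging assay. The change in absorbance was read at 517 nm on a spectrophotometer. Activity is given as percent inhibition of the DPPH radical, calculated as (absorbance of control − absorbance of sample)/absorbance of control × 100.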

[6] = Antioxidant activity assessed as cupric ion reducing activity by measuring increase in absorbance at 100 ppm by CUPRAC assay; assay type: functional
Procedure, shortened: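 CUPRAC assay. Sample solution was mixed with distilled water, at a pH close to 7. Reduction of Cu(II) to Cu(I) was followed as the increase in absorbance at 450 nm of the reaction mixture.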

[7] = Half-life in Beagle dog at 0.5 mg/kg, iv by LC-MS analysis; assay type: ADME, organism-based, Canis lupus familiaris; conditions: in vivo

## CC(=O)C1=C(C)NC(=O)NC1c1ccc(Cl)cc1 (centres undefined)
Klebsiella pneumoniae
  MIC: 31.2 to 62.5 µg/mL (≈ 118 to 236 µM)
Pseudomonas aeruginosa; read-out: MIC
  MIC: 250 µg/mL (≈ 944 µM)

## SC1=NC(n2nc(-c3ccccc3)nc2-c2ccccc2)=CC(c2ccc(Br)cc2)N1 (centres undefined)
Mus musculus [1]
  minimal effective dose: 100 mg/kg
Mus musculus [2]
  minimal effective dose: 300 mg/kg

## CCC(=O)C1=C(C)NC(=O)NC1c1ccc(Cl)cc1 (centres undefined)
Klebsiella pneumoniae
  MIC: 31.2 to 62.5 µg/mL (≈ 112 to 224 µM)
Pseudomonas aeruginosa
  MIC: 15.6 to 31.2 µg/mL (≈ 56 to 112 µM)
Escherichia coli
  MIC: 15.6 to 31.2 µg/mL (≈ 56 to 112 µM)
Staphylococcus aureus
  MIC: 62.5 to 125 µg/mL (≈ 224 to 448 µM)

## NC(=O)N1c2ccccc2C=Cc2ccccc21 [CARBAMAZEPINE]
Mus musculus [2]
  minimal effective dose: 100 mg/kg

## O=C(O)CC1=C(c2ccc(Cl)cc2)NC(=S)NC1c1cccs1 (centres undefined)
Rattus norvegicus
  inhibition in vivo at 10 mg/kg: 16%

## COc1ccc(C2C=C(n3nc(-c4ccccc4)nc3-c3ccccc3)N=C(S)N2)c(OC)c1 (centres undefined)
Mus musculus [1]
  minimal effective dose: 30 mg/kg
Mus musculus [2]
  minimal effective dose: 300 mg/kg

## O=C(O)CC1=C(c2ccc(Cl)cc2)N=C(S)NC1c1ccc(Cl)cc1 (centres undefined)
Rattus norvegicus
  inhibition in vivo at 10 mg/kg: 25%

## CC1=C(C(=O)NCCCN2CCC(c3ccc(F)cc3)CC2)[C@@H](c2ccc(F)c(F)c2)N(C)C(=O)N1C
[3]
  Ki: 0.14 nM

## O=C(O)CC1=C(c2ccccc2)N=C(S)NC1c1ccc(Cl)cc1 (centres undefined)
Rattus norvegicus
  inhibition in vivo at 10 mg/kg: 30%

## SC1=NC(n2nc(-c3ccccc3)nc2-c2ccccc2)=CC(c2ccccc2Cl)N1 (centres undefined)
Mus musculus [1]
  minimal effective dose: 30 mg/kg
Mus musculus [2]
  minimal effective dose: 300 mg/kg

## COc1ccc(C2NC(=O)NC(C)=C2C(C)=O)cc1 (centres undefined)
Klebsiella pneumoniae
  MIC: 31.2 to 62.5 µg/mL (≈ 120 to 240 µM)
Pseudomonas aeruginosa; read-out: MIC
  MIC: 250 µg/mL (≈ 960 µM)
Staphylococcus aureus
  MIC: 62.5 to 125 µg/mL (≈ 240 to 480 µM)

## COCC1=C(C(=O)NCCCN2CCC(C#N)(c3ccc(C#N)cc3)CC2)[C@@H](c2ccc(F)c(F)c2)NC(=O)N1
[3]
  Ki: 0.16 nM

## CCC(=O)C1=C(C)NC(=O)NC1c1ccccc1 (centres undefined)
Pseudomonas aeruginosa
  MIC: 15.6 to 31.2 µg/mL (≈ 63.9 to 128 µM)
Staphylococcus aureus
  MIC: 62.5 to 125 µg/mL (≈ 256 to 512 µM)

## SC1=NC(n2nc(-c3ccccc3)nc2-c2ccccc2)=CC(c2ccc(-c3ccccc3)cc2)N1 (centres undefined)
Mus musculus [1]
  minimal effective dose: 100 mg/kg
Mus musculus [2]
  minimal effective dose: 300 mg/kg

## COCC1=C(C(=O)NCCCN2CCC(C#N)(c3ccc(F)cc3)CC2)[C@@H](c2ccc(F)cc2)NCN1
[3]
  Ki: 0.17 nM

## CN(C)c1ccc(C2C=C(n3cc(-c4ccccc4)nc3-c3ccccc3)N=C(S)N2)cc1 (centres undefined)
Mus musculus [1]
  minimal effective dose: 100 mg/kg
Mus musculus [2]
  minimal effective dose: 300 mg/kg

## COc1ccc(C2NC(S)=NC(c3ccccc3)=C2CC(=O)O)cc1 (centres undefined)
Rattus norvegicus
  inhibition in vivo at 10 mg/kg: 32%

## CCC(=O)C1=C(C)NC(=O)NC1c1ccc(OC)cc1 (centres undefined)
Klebsiella pneumoniae
  MIC: 31.2 to 62.5 µg/mL (≈ 114 to 228 µM)
Pseudomonas aeruginosa; read-out: MIC
  MIC: 250 µg/mL (≈ 911 µM)
[4]
  absorbance: 0.05
Staphylococcus aureus
  MIC: 250 µg/mL (≈ 911 µM)

## CC(=O)C1=C(C)NC(=O)NC1c1ccccc1 (centres undefined)
Pseudomonas aeruginosa; read-out: MIC
  MIC: 250 µg/mL (≈ 1090 µM)
Escherichia coli
  MIC: 15.6 to 31.2 µg/mL (≈ 67.7 to 135 µM)
[5]
  Activity: 64.4%
[6]
  absorbance: 0.87
Staphylococcus aureus
  MIC: 62.5 to 125 µg/mL (≈ 271 to 543 µM)

## SC1=NC(n2nc(-c3ccccc3)nc2-c2ccccc2)=CC(c2ccc(-c3ccco3)cc2)N1 (centres undefined)
Mus musculus [1]
  minimal effective dose: 30 mg/kg
Mus musculus [2]
  minimal effective dose: 300 mg/kg

## CCC(=O)C1=C(C)NC(=O)NC1c1cccc(Cl)c1 (centres undefined)
Klebsiella pneumoniae
  MIC: 31.2 to 62.5 µg/mL (≈ 112 to 224 µM)
Pseudomonas aeruginosa; read-out: MIC
  MIC: 62.5 µg/mL (≈ 224 µM)
Escherichia coli
  MIC: 15.6 to 31.2 µg/mL (≈ 56 to 112 µM)

## COCC1=C(C(=O)NCCCN2CCC(c3ccc(F)cc3)CC2)[C@@H](c2ccc(F)c(F)c2)NC(=O)N1
[7]
  half-life: 7 to 8 h
